Active and inactive are the calls of the source. The calls are words filed in the database; no cut-off is given here.
Assays:
[1] = tested on: HT-1080; test: Growth inhibition of human HT1080 cells after 24 hrs by alamar blue assay; assay type: functional, cell-based; details: HT-1080, 24 h
[2] = Growth inhibition of human BJeLR cells after 24 hrs by alamar blue assay; assay type: functional, cell-based
[3] = tested on: MCF-10A; test: Growth inhibition of human MCF10A cells after 24 hrs by alamar blue assay; assay type: functional, cell-based
[4] = tested on: HT-1080; test: Inhibition of microtubule polymerization in human HT1080 cells at 272 nM for 4 hrs by immunocytochemistry analysis; assay type: cell-based
Method in brief: (§1)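 HT-1080 cells were treated, then immunofluorescence-stained for microtubules and scored for loss of the hairlike network. Colchicine- and vinblastine-treated cells served as controls.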

[5] = target: Tubulin (Sus scrofa) (UniProt P02554+P02550); test: Inhibition of pig brain tubulin polymerization at 5 uM measured every min for 60 mins by spectrophotometry
Method in brief: (§2)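 Purified porcine brain tubulin self-polymerized into microtubules in buffer, and polymerization was followed as the rise in light scattering at 340 nm.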

[6] = tested on: HT-1080; test: Induction of apoptosis in human HT1080 cells assessed as caspase activation after 24 to 48 hrs; assay type: functional, cell-based
[7] = tested on: HT-1080; test: Induction of cell death in human HT1080 cells assessed as viability at 0.1 to 10000 nM after 24 hrs in the presence of caspase inhibitor Boc-D-fmk; assay type: functional, cell-based
[8] = tested on: HT-1080; test: Induction of cell death in human HT1080 cells assessed as viability at 0.1 to 10000 nM after 24 hrs in the presence of caspase inhibitor zVAD-fmk; assay type: functional, cell-based
[9] = tested on: HT-1080; test: Induction of cell death in human HT1080 cells in presence of calcium channel inhibitor Co2+; assay type: functional, cell-based
[10] = tested on: HT-1080; test: Induction of apoptosis in human HT1080 cells assessed as caspase activation at 0.33 to 2714 nM; assay type: functional, cell-based; details: TDE = time-dependent effect
[11] = organism: Sus scrofa; test: Stabilization of pig brain microtubule at 5 uM measured every min for 60 mins by spectrophotometry; method in brief: as §2
[12] = tested on: HT-1080; test: Induction of apoptosis in human HT1080 cells assessed as caspase activation at 0.33 to 2729 nM; assay type: functional, cell-based; details: TDE = time-dependent effect
[13] = tested on: HT-1080; details: Homo sapiens, 100 nM
[14] = tested on: HT-1080; test: Inhibition of microtubule polymerization in human HT1080 cells at 250 nM for 4 hrs by immunocytochemistry analysis; assay type: cell-based; method in brief: as §1
[15] = tested on: HT-1080; test: Induction of apoptosis in human HT1080 cells assessed as caspase activation at 0.81 to 6006 nM; assay type: functional, cell-based; details: TDE = time-dependent effect
[16] = tested on: HT-1080; test: Inhibition of microtubule polymerization in human HT1080 cells at 50 nM for 4 hrs by immunocytochemistry analysis; assay type: cell-based

Chain of Tubulin (Sus scrofa) (P02550 whole entry, looked up): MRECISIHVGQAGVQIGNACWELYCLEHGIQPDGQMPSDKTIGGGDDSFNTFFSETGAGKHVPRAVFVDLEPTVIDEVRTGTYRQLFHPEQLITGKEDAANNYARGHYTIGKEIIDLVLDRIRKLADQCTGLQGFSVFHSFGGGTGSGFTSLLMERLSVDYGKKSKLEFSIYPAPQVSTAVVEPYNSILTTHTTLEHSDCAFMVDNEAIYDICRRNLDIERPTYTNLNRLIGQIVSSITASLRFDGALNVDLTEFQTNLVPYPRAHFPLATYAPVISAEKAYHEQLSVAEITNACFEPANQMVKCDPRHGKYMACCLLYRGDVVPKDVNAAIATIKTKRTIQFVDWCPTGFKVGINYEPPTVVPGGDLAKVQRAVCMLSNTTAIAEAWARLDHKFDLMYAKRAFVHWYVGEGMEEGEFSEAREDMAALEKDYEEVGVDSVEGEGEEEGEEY
Chain of Tubulin (Sus scrofa) (P02554 whole entry, looked up): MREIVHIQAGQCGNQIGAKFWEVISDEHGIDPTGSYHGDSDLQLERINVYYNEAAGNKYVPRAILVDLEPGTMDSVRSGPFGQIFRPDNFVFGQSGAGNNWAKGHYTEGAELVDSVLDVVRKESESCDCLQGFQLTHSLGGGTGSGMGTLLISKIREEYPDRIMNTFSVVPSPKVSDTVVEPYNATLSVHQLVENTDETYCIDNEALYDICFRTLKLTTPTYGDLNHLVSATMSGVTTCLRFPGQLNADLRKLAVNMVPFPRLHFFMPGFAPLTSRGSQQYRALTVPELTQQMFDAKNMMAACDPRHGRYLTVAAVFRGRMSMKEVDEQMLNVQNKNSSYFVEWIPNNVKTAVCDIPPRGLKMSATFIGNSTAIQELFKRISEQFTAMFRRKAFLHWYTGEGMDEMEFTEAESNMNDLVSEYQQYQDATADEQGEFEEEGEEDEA

| SMILES | EC50 [1] | EC50 [2] | EC50 [3] | inhibition [4] | inhibition [5] | Activity [6] | Activity [7] | Activity [8] | Activity [9] | Activity [11] | other results |
| --- | --- | --- | --- | --- | --- | --- | --- | --- | --- | --- | --- |
| O=S(=O)(c1ccc(-c2cnc(C3CC3)o2)cc1)N1CCCc2ccccc21 | < 100 nM | < 100 nM | < 100 nM | Active | Active | Dose-dependent effect | Active | Active | Active | – | Activity [10]: tde |
| CC(=O)O[C@H]1C(=O)[C@@]2(C)[C@H]([C@H](OC(=O)c3ccccc3)[C@]3(O)C[C@H](OC(=O)[C@H](O)[C@@H](NC(=O)c4ccccc4)c4ccccc4)C(C)=C1C3(C)C)[C@]1(OC(C)=O)CO[C@@H]1C[C@@H]2O | – | – | – | – | – | – | – | – | – | Active | – |
| CCOc1ccc(C2=Nn3c(nnc3-c3ccccc3OC)SC2)cc1 | < 100 nM | < 100 nM | < 100 nM | Active | – | Dose-dependent effect | Active | Active | Active | – | Activity [12]: tde |
| CC[C@]1(O)C[C@@H]2CN(CCc3c([nH]c4ccccc34)[C@@](C(=O)OC)(c3cc4c(cc3OC)N(C)[C@H]3[C@@](O)(C(=O)OC)[C@H](OC(C)=O)[C@]5(CC)C=CCN6CC[C@]43[C@@H]65)C2)C1 | – | – | – | – | Active | – | – | – | – | – | inhibition [13]: Active |
| COc1ccccc1N1CCN(C(=O)c2cc(=O)c3cc(C)cc(C)c3o2)CC1 | < 100 nM | < 100 nM | < 100 nM | – | – | Dose-dependent effect | Active | Active | Active | Active | inhibition [14]: inactive; Activity [15]: tde |
| COc1cc2c(c(OC)c1OC)-c1ccc(OC)c(=O)cc1[C@@H](NC(C)=O)CC2 | – | – | – | – | – | – | – | – | – | – | inhibition [16]: Active |

Source: ChEMBL document CHEMBL2062452, “Identification of Simple Compounds with Microtubule-Binding Activity That Inhibit Cancer Cell Growth with High Potency” (ACS Med Chem Lett, 2011)
